Results on 9 molecules are retold here after ChEMBL document CHEMBL4177626, “Synthesis and anti-HCV activity of a series of β-d-2'-deoxy-2'-dibromo nucleosides and their corresponding phosphoramidate prodrugs” (Bioorg Med Chem Lett, 2017).

For data set [1], the system named is Human immunodeficiency virus. As to the kind of experiment: Antiviral activity against Human immunodeficiency virus up to 10 uM. It counts as functional, organism-based.
A further data set has as its system Norovirus. The data set is described as follows: Antiviral activity against Norovirus up to 10 uM. It counts as functional, organism-based.
A further data set deals with CCRF-CEM. As to the kind of experiment: (§1) Cytotoxicity against human CEM cells assessed as reduction in cell viability after 6 days by trypan blue exclusion assay. The class given is cell-based. To be noted: ccrf-cem, 144 h.
The next data set deals with West Nile virus. The data set is described as follows: Antiviral activity against West Nile virus up to 10 uM. The class given is functional, organism-based.
For data set [2], the system named is unidentified influenza virus. As to the kind of experiment: Antiviral activity against Influenza virus up to 10 uM. The class given is functional, organism-based.
The test system of a further data set is Huh-7. The data set is described as follows: Cytotoxicity against human HuH7 cells assessed as reduction in cell viability by MTT assay. It counts as cell-based.
A further data set concerns Chikungunya virus. The data set is described as follows: Antiviral activity against Chikungunya virus up to 10 uM. It counts as functional, organism-based.
The subject of the next data set is Dengue virus. The data set is described as follows: Antiviral activity against Dengue virus up to 10 uM. It counts as functional, organism-based.
The next data set relates to Hepatitis C virus. The data set is described as follows: Antiviral activity against HCV genotype 1b infected in human HuH7 cells assessed as inhibition of viral RNA replication after 5 days by RT-PCR method. The class given is functional, organism-based, Hepacivirus hominis. The settings on record: Huh-7, 120 h. An outline of the steps: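 Subgenomic HCV genotype 1b replicon in Huh-7 cells. Inhibition of replicon RNA replication was measured by extracting and amplifying HCV RNA. Cellular ribosomal RNA was extracted and amplified at the same time, as a parallel cytotoxicity read-out.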

The next data set concerns Ebolavirus. As to the kind of experiment: Antiviral activity against Ebolavirus up to 10 uM. It counts as functional.
The test system of the next data set is PBMC. As to the kind of experiment: (§2) Cytotoxicity against human PBMC assessed as reduction in cell viability after 6 days by trypan blue exclusion assay. It counts as cell-based. To be noted: pbmc, 144 h.
In another data set the test system is Vero. The data set is described as follows: (§3) Cytotoxicity against African green monkey Vero cells assessed as reduction in cell viability after 6 days by trypan blue exclusion assay. It counts as cell-based. The settings on record: chlorocebus sabaeus, vero, 144 h.
The subject of data set [3] is Respiratory syncytial virus. As to the kind of experiment: Antiviral activity against Respiratory syncytial virus up to 10 uM. The class given is functional, organism-based.
A short description of data set [4]: as §1. The class given is cell-based, CCRF-CEM. To be noted: CEM cells.
Data set [5] is described as follows: as §2. It counts as cell-based. To be noted: PBMC.
Data set [6] can be described thus: as §3. The class given is cell-based. To be noted: chlorocebus sabaeus, Vero cells.

The source made the active and inactive calls. No cut-off for these calls is given here.

With `CC(C)OC(=O)[C@H](C)N[P@](=O)(OC[C@H]1O[C@@H](n2cnc3c(=O)[nH]c(N)nc32)C(Br)(Br)[C@@H]1O)Oc1ccccc1`, the outcome (in [1]; in the data set on Norovirus; in the data set with West Nile virus; in data set [2]; in the data set with Chikungunya virus; in the data set on Dengue virus) was inactive. In addition, the result (in the data set with Ebolavirus; in [3]) was inactive. Besides, the CC50 in the data set with CCRF-CEM was 34 µM; in the data set with Huh-7 it was above 10 µM; in the data set with PBMC, above 100 µM; in the data set on Vero, above 100 µM. In addition, the EC50 with Hepatitis C virus is above 10 µM.
Regarding `CC(C)OC(=O)[C@H](C)N[P@](=O)(OC[C@H]1O[C@@H](n2ccc(N)nc2=O)C(Br)(Br)[C@@H]1O)Oc1ccccc1`, the result (in data set [1]; in the data set with Norovirus; in the data set with West Nile virus; in [2]; in the data set with Chikungunya virus; with Dengue virus) was inactive. Moreover, the result (in the data set on Ebolavirus; in data set [3]) was inactive. Moreover, the CC50 in the data set with CCRF-CEM is 73 µM; in the data set on Huh-7, above 10 µM; with PBMC, above 100 µM; in the data set on Vero it was above 100 µM. In the data set with Hepatitis C virus, the half-maximal effective concentration (EC50) was above 10 µM. In addition, the concentration for an effect of 90% (EC90) in the data set on Hepatitis C virus is above 10 µM.
Take `CC(C)OC(=O)[C@H](C)N[P@](=O)(OC[C@H]1O[C@@H](n2ccc(=O)[nH]c2=O)C(Br)(Br)[C@@H]1O)Oc1ccccc1`: the outcome (in [1]; in the data set with Norovirus; with West Nile virus; in data set [2]; in the data set with Chikungunya virus; in the data set on Dengue virus) was inactive. In addition, the result (with Ebolavirus; in data set [3]) was inactive. For the same molecule, the CC50 is 95 µM in the data set with CCRF-CEM, above 10 µM with Huh-7, above 100 µM in the data set with PBMC and above 100 µM in the data set on Vero. Moreover, in the data set on Hepatitis C virus, the EC50 turned out to be 1.5 µM. For the same molecule, the EC90 with Hepatitis C virus came to 2.7 µM.
For the molecule `CC(C)OC(=O)[C@H](C)N[P@](=O)(OC[C@H]1O[C@@H](n2cnc3c(N)ncnc32)C(Br)(Br)[C@@H]1O)Oc1ccccc1`, the outcome (in [1]; in the data set on Norovirus; with West Nile virus; in data set [2]; in the data set on Chikungunya virus; with Dengue virus) was inactive. For the same molecule, the result (with Ebolavirus; in data set [3]) was inactive. Besides, the CC50 is 33 µM in the data set with CCRF-CEM, above 10 µM in the data set on Huh-7, 57 µM in the data set on PBMC and 60 µM in the data set on Vero. Besides, the EC50 with Hepatitis C virus was above 10 µM.
With `Nc1nc2c(ncn2[C@@H]2O[C@H](CO)C(O)C2(Br)Br)c(=O)[nH]1` (single isomer, unassigned), the result (in data set [1]; in the data set with Norovirus; in the data set on West Nile virus; in data set [2]; in the data set on Chikungunya virus; in the data set with Dengue virus) was inactive. In addition, the outcome (with Ebolavirus; in data set [3]) was inactive. Also, the CC50 is above 100 µM with CCRF-CEM, above 10 µM in the data set on Huh-7, above 100 µM in the data set on PBMC and above 100 µM in the data set with Vero. Also, the EC50 in the data set on Hepatitis C virus is above 10 µM. Further, the EC90 in the data set with Hepatitis C virus is above 10 µM.
In the case of `Nc1ccn([C@@H]2O[C@H](CO)C(O)C2(Br)Br)c(=O)n1` (single isomer, unassigned), the outcome (in data set [1]; in the data set on Norovirus; in the data set on West Nile virus; in data set [2]; in the data set on Chikungunya virus; with Dengue virus) was inactive. Besides, the outcome (with Ebolavirus; in [3]) was inactive. Further, the CC50 in the data set with CCRF-CEM is 82 µM; in the data set on Huh-7, above 10 µM; in the data set with PBMC, above 100 µM; in the data set with Vero, above 100 µM. For the same molecule, in the data set with Hepatitis C virus, the EC50 is above 10 µM.
For `Nc1ncnc2c1ncn2[C@@H]1O[C@H](CO)C(O)C1(Br)Br` (single isomer, unassigned), the outcome (in [1]; in the data set on Norovirus; in the data set with West Nile virus; in data set [2]; in the data set on Chikungunya virus; in the data set with Dengue virus) was inactive. The result (in the data set on Ebolavirus; in data set [3]) was inactive. The CC50 in the data set with CCRF-CEM was above 100 µM; with Huh-7 it was above 10 µM; in the data set on PBMC it was above 100 µM; with Vero, above 100 µM. Moreover, in the data set with Hepatitis C virus, the EC50 is above 10 µM. The EC90 in the data set on Hepatitis C virus was above 10 µM.
On to `O=c1ccn([C@@H]2O[C@H](CO)C(O)C2(Br)Br)c(=O)[nH]1` (single isomer, unassigned), for which the outcome (in data set [1]; with Norovirus; in the data set on West Nile virus; in data set [2]; in the data set on Chikungunya virus; in the data set with Dengue virus) was inactive. For the same molecule, the outcome (in the data set on Ebolavirus; in [3]) was inactive. For the same molecule, the CC50 in the data set on CCRF-CEM was above 100 µM; with Huh-7, above 33 µM; in the data set on PBMC, above 100 µM; with Vero, above 100 µM. Also, in the data set with Hepatitis C virus, the EC50 was above 33 µM. The EC90 in the data set with Hepatitis C virus is above 33 µM.
As to `CC(C)OC(=O)[C@H](C)N[P@](=O)(OC[C@H]1O[C@@H](n2ccc(=O)[nH]c2=O)[C@](C)(F)[C@@H]1O)Oc1ccccc1` [SOFOSBUVIR], the CC50 at 144 h in data set [4], in data set [5] and in data set [6] was above 100 µM in each case. The CC50 in the data set with Huh-7 is above 10 µM. In the data set with Hepatitis C virus, the EC50 is 0.2 µM. Moreover, the EC90 with Hepatitis C virus is 0.5 µM.

By CC50 is commonly meant the concentration at which the toxic effect on the cells reaches its halfway point. In general, EC50 refers to the concentration that produces a half-maximal response. In general, EC90 refers to the concentration needed for an effect of 90%.
